Assay results taken from publication PMC8370032 (Bioorganic & medicinal chemistry, 2021).

Experiments:
[1] = tested on: RPMI-8226 cells; format: cell-based, human
Procedure, shortened: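 RPMI-8226 myeloma cells were exposed to a range of test-compound concentrations for 48 h, with lovastatin 10 μM as positive control. Lysates were immunoblotted for unmodified Rap1a (antibody detects only unmodified protein), H-Ras and β-tubulin (loading), and the same lysates were used for a lambda light chain ELISA (% of untreated control; mean ± SD, n=3; two-tailed t-test, p<0.05). LEC is the lowest concentration giving a visible unmodified Rap1a band plus a significant light chain rise.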

[2] = tested on: RPMI-8226 cells; assay: MTT assay; format: cell-based, human; conditions: RPMI-8226, 48 hours
[3] = tested on: myeloma cells; conditions: cited from earlier work

Structure (SMILES)	cytotoxicity in MTT assay [2]	also measured
CC(C)=CCC/C(C)=C/Cn1cc(C=C(P(=O)([O-])[O-])P(=O)([O-])[O-])nn1.[Na+].[Na+].[Na+].[Na+] [Compound 29, Disodium [1-[bis(sodiooxy)phosphoryl]-2-[1-[3,7-dimethylocta-2,6-dien-1-yl]-1H-1,2,3-triazol-4-yl]ethenyl]phosphonate]	induced cytotoxicity	potency in cellular assays relative to cyclopropyl derivative 31 [1]: two-fold more potent
CC(C)=CCC/C(C)=C/Cn1cc(CC(O)(P(=O)([O-])[O-])P(=O)([O-])[O-])nn1.[Na+].[Na+].[Na+].[Na+] [Compound 37]	induced cytotoxicity	–
CC(C)=CCC/C(C)=C/Cn1cc(CC(CN)(P(=O)([O-])[O-])P(=O)([O-])[O-])nn1.[Na+].[Na+].[Na+].[Na+] [Compound 17]	induced cytotoxicity	–
CC(C)=CCC/C(C)=C/Cn1cc(CC(C)(P(=O)([O-])[O-])P(=O)([O-])[O-])nn1.[Na+].[Na+].[Na+].[Na+] [Compound 3]	–	increase in potency in cellular assays compared to the parent compound 1 [3]: 5 fold
CC(C)=CCC/C(C)=C/Cn1cc(CC(F)(P(=O)([O-])[O-])P(=O)([O-])[O-])nn1.[Na+].[Na+].[Na+].[Na+] [Compound 7, (2-[1-(3,7-Dimethyl-octa-2,6-dienyl)-1H-[1,2,3]triazol-4-yl]-1-fluoro-1-phosphono-ethyl)-phosphonic acid]	induced cytotoxicity	–
CCC(Cc1cn(C/C=C(\C)CCC=C(C)C)nn1)(P(=O)([O-])[O-])P(=O)([O-])[O-].[Na+].[Na+].[Na+].[Na+] [Compound 4]	–	decrease in potency in cellular assays (relative to 1) [3]: five-fold
CC(C)=CCC/C(C)=C/Cn1cc(CCP(=O)([O-])[O-])nn1.[Na+].[Na+] [Compound 27]	neither of the monophosphonates (11, 27), induced cytotoxicity	–
C=C(Cc1cn(C/C=C(\C)CCC=C(C)C)nn1)P(=O)([O-])[O-].[Na+].[Na+] [Compound 11]	neither of the monophosphonates (11, 27), induced cytotoxicity	–
